tested on: not listed separately; assay: Oral bioavailability in Sprague-Dawley rat at 10 mg/kg; type: ADME, organism-based; conditions: in vivo

SMILES | bioavailability [%]
FC(F)(F)Cc1nnc2c(Cl)c(N3CCC(F)(c4ccccc4)CC3)ccn12 | 63
CCc1nnc2c(C(F)(F)F)c(N3CCC(c4ccccc4)CC3)ccn12 | 35
FC(F)(F)C1(c2ccccc2)CCN(c2ccn3c(CC4CC4)nnc3c2Cl)CC1 | 53

tested on: not listed separately; assay: Cmax in Sprague-Dawley rat at […], iv or 10 mg/kg, po; type: ADME, organism-based; conditions: in vivo

SMILES | Cmax [µg/mL]
FC(F)(F)Cc1nnc2c(Cl)c(N3CCC(F)(c4ccccc4)CC3)ccn12 | 0.807
CCc1nnc2c(C(F)(F)F)c(N3CCC(c4ccccc4)CC3)ccn12 | 0.359
FC(F)(F)C1(c2ccccc2)CCN(c2ccn3c(CC4CC4)nnc3c2Cl)CC1 | 0.289

tested on: not listed separately; assay: AUC (0 to infinity) in Sprague-Dawley rat at 10 mg/kg, po; type: ADME, organism-based; design: time infinity, dose 10 mg/kg, route oral; conditions: plasma

SMILES | AUC(0-inf) [µg·h/mL]
FC(F)(F)Cc1nnc2c(Cl)c(N3CCC(F)(c4ccccc4)CC3)ccn12 | 5.99
CCc1nnc2c(C(F)(F)F)c(N3CCC(c4ccccc4)CC3)ccn12 | 1.01
FC(F)(F)C1(c2ccccc2)CCN(c2ccn3c(CC4CC4)nnc3c2Cl)CC1 | 1.16

tested on: not listed separately; assay: Tmax in Sprague-Dawley rat at […], iv or 10 mg/kg, po; type: ADME, organism-based; conditions: in vivo

SMILES | Tmax [h]
FC(F)(F)Cc1nnc2c(Cl)c(N3CCC(F)(c4ccccc4)CC3)ccn12 | 1.7
CCc1nnc2c(C(F)(F)F)c(N3CCC(c4ccccc4)CC3)ccn12 | 0.7
FC(F)(F)C1(c2ccccc2)CCN(c2ccn3c(CC4CC4)nnc3c2Cl)CC1 | 1.3

tested on: not listed separately; assay: Volume of distribution at steady state in Sprague-Dawley rat at […], iv or 10 mg/kg, po; type: ADME, organism-based; conditions: in vivo, read-out: Vdss

SMILES | Vd [L/kg]
FC(F)(F)Cc1nnc2c(Cl)c(N3CCC(F)(c4ccccc4)CC3)ccn12 | 1.9
CCc1nnc2c(C(F)(F)F)c(N3CCC(c4ccccc4)CC3)ccn12 | 1.4
FC(F)(F)C1(c2ccccc2)CCN(c2ccn3c(CC4CC4)nnc3c2Cl)CC1 | 5.1

tested on: not listed separately; assay: Half life in Sprague-Dawley rat at […], iv; type: ADME, organism-based; design: dose 2.5 mg/kg, route intravenous; conditions: in vivo

SMILES | half-life [h]
FC(F)(F)Cc1nnc2c(Cl)c(N3CCC(F)(c4ccccc4)CC3)ccn12 | 2.6
CCc1nnc2c(C(F)(F)F)c(N3CCC(c4ccccc4)CC3)ccn12 | 1.9
FC(F)(F)C1(c2ccccc2)CCN(c2ccn3c(CC4CC4)nnc3c2Cl)CC1 | 2.1

tested on: not listed separately; assay: Clearance in Sprague-Dawley rat at […], iv; type: ADME, organism-based; design: dose 2.5 mg/kg, route intravenous; conditions: in vivo

SMILES | clearance [L/h/kg]
FC(F)(F)Cc1nnc2c(Cl)c(N3CCC(F)(c4ccccc4)CC3)ccn12 | 1.08
CCc1nnc2c(C(F)(F)F)c(N3CCC(c4ccccc4)CC3)ccn12 | 3.18
FC(F)(F)C1(c2ccccc2)CCN(c2ccn3c(CC4CC4)nnc3c2Cl)CC1 | 4.62

tested on: not listed separately; assay: Ratio of drug level in brain to plasma in Swiss mouse at 10 mg/kg, sc administered as single dose measured 1 hr post dose; type: ADME, organism-based; design: dose 10 mg/kg, route subcutaneous; conditions: read-out: BPR
Summary of the method: (§1)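 Swiss mice given a single 10 mg/kg sc dose at 1 mg/mL in 20% HP-β-CD + HCl solution, pH 4. Brain and plasma levels taken 1 h post dose. Values are geometric means of at least two runs.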

SMILES | Kp at 1 h
FC(F)(F)Cc1nnc2c(Cl)c(N3CCC(F)(c4ccccc4)CC3)ccn12 | 1.4
CCc1nnc2c(C(F)(F)F)c(N3CCC(c4ccccc4)CC3)ccn12 | 1.3
CCc1nnc2c(C#N)c(N3CCC(c4ccccc4)CC3)ccn12 | 0.2
FC(F)(F)C1(c2ccccc2)CCN(c2ccn3c(CC4CC4)nnc3c2Cl)CC1 | 1.6
FC(F)(F)Cc1nnc2c(Cl)c(N3CCC(c4ccccc4)CC3)ccn12 | 1.8
Clc1c(N2CCC(c3ccccc3)CC2)ccn2c(CC3CC3)nnc12 | 1.4

tested on: not listed separately; assay: Drug level in Swiss mouse brain at 10 mg/kg, sc administered as single dose measured 1 hr post dose; type: ADME, organism-based; design: dose 10 mg/kg, route subcutaneous; conditions: read-out: Drug uptake; summary of the method: as §1

SMILES | concentration at 1 h [µg/mL]
CCc1nnc2c(C#N)c(N3CCC(c4ccccc4)CC3)ccn12 | 0.135
FC(F)(F)Cc1nnc2c(Cl)c(N3CCC(c4ccccc4)CC3)ccn12 | 2.09
Clc1c(N2CCC(c3ccccc3)CC2)ccn2c(CC3CC3)nnc12 | 3.83

tested on: not listed separately; assay: Plasma concentration in Swiss mouse at 10 mg/kg, sc administered as single dose measured 1 hr post dose; type: ADME, organism-based; design: dose 10 mg/kg, route subcutaneous; conditions: not given; summary of the method: as §1

SMILES | concentration at 1 h [µg/mL]
CCc1nnc2c(C#N)c(N3CCC(c4ccccc4)CC3)ccn12 | 0.672
FC(F)(F)Cc1nnc2c(Cl)c(N3CCC(c4ccccc4)CC3)ccn12 | 1.16
Clc1c(N2CCC(c3ccccc3)CC2)ccn2c(CC3CC3)nnc12 | 2.66

molecular target: hERG (Homo sapiens, UniProt Q12809); assay: Inhibition of human ERG expressed in HEK293 cells at 3 uM by patch clamp assay; type: cell-based; conditions: HEK293 cells expressing hERG
Summary of the method: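 HEK293 cells stably expressing hERG, whole-cell currents recorded by automated patch clamp in extracellular solution (mM: 150 NaCl, 4 KCl, 1 MgCl2, 1.8 CaCl2, 10 HEPES, 5 glucose, pH 7.4). Vehicle (0.1% DMSO) applied for 5 min, then compound at 0.1, 0.3 and 3 μM, each applied twice (n = 3). Effect taken after 5 min as the mean current of three pulses; residual current compared with vehicle.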

hERG, sequence (Q12809 whole entry): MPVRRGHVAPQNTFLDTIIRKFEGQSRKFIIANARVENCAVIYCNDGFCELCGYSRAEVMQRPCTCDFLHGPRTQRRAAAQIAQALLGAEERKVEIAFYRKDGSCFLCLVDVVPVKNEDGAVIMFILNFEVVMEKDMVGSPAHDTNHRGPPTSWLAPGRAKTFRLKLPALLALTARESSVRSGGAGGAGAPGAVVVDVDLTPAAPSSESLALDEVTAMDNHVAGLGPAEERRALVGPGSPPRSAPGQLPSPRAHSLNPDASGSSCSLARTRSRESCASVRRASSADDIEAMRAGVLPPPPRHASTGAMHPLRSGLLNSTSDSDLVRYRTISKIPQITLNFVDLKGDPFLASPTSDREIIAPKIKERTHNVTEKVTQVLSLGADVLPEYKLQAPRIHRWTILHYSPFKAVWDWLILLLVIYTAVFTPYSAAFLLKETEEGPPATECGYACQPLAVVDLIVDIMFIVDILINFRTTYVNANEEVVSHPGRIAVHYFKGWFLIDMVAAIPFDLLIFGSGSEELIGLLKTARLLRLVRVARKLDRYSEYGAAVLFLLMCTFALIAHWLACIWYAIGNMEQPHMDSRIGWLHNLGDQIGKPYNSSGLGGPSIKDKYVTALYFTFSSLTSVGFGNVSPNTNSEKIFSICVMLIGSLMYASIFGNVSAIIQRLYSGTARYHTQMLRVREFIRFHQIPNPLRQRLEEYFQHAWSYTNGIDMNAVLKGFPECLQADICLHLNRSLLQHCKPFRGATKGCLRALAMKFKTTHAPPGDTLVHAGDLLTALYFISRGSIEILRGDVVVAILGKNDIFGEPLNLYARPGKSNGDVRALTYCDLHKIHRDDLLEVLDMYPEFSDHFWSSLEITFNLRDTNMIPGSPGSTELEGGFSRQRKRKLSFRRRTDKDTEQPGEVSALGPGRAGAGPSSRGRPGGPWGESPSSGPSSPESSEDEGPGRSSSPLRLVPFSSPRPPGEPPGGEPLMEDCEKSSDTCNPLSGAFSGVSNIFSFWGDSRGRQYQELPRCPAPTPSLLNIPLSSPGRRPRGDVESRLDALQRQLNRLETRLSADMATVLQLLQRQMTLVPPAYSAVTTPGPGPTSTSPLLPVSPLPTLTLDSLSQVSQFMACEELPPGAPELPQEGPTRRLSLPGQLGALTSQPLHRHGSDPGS

SMILES | inhibition at 3 µM [%]
FC(F)(F)Cc1nnc2c(Cl)c(N3CCC(F)(c4ccccc4)CC3)ccn12 | 42
CCc1nnc2c(C(F)(F)F)c(N3CCC(c4ccccc4)CC3)ccn12 | 36
CCCCc1nnc2c(C(F)(F)F)c(N3CCC(c4ccccc4)CC3)ccn12 | 91
CCc1nnc2c(Cl)c(N3CCC(c4ccccc4)CC3)ccn12 | 43
CCc1nnc2c(C#N)c(N3CCC(c4ccccc4)CC3)ccn12 | 20
N#Cc1c(N2CCC(c3ccccc3)CC2)ccn2c(CC(F)(F)F)nnc12 | 33
Fc1ccc(C2CCN(c3ccn4c(CC5CC5)nnc4c3C(F)(F)F)CC2)c(F)c1 | 91
FC(F)(F)C1(c2ccccc2)CCN(c2ccn3c(CC4CC4)nnc3c2Cl)CC1 | 42
FC(F)(F)Cc1nnc2c(Cl)c(N3CCC(c4ccccc4)CC3)ccn12 | 71
Clc1c(N2CCC(c3ccccc3)CC2)ccn2c(CC3CC3)nnc12 | 99
FC(F)(F)c1c(N2CCC(F)(c3ccccc3)CC2)ccn2c(CC3CC3)nnc12 | 84

tested on: not listed separately; assay: Drug metabolism in mouse liver microsomes at 5 uM after 15 mins; type: ADME, Microsome; conditions: read-out: Drug metabolism

SMILES | metabolised at […], 5 µM [%]
N#Cc1c(N2CCC(c3ccccc3)CC2)ccn2c(CN3CCCC3)nnc12 | 88
FC(F)(F)Cc1nnc2c(Cl)c(N3CCC(F)(c4ccccc4)CC3)ccn12 | 25
CCc1nnc2c(C(F)(F)F)c(N3CCC(c4ccccc4)CC3)ccn12 | 42
CCCCc1nnc2c(C(F)(F)F)c(N3CCC(c4ccccc4)CC3)ccn12 | 54
CCc1nnc2c(Cl)c(N3CCC(c4ccccc4)CC3)ccn12 | 39
CCc1nnc2c(C#N)c(N3CCC(c4ccccc4)CC3)ccn12 | 7
N#Cc1c(N2CCC(c3ccccc3)CC2)ccn2c(CC(F)(F)F)nnc12 | 10
Fc1ccc(C2CCN(c3ccn4c(CC5CC5)nnc4c3C(F)(F)F)CC2)c(F)c1 | 16
FC(F)(F)C1(c2ccccc2)CCN(c2ccn3c(CC4CC4)nnc3c2Cl)CC1 | 41
FC(F)(F)Cc1nnc2c(Cl)c(N3CCC(c4ccccc4)CC3)ccn12 | 8
FC(F)(F)c1c(N2CCC(F)(c3ccccc3)CC2)ccn2c(CC3CC3)nnc12 | 13

tested on: not listed separately; assay: Drug metabolism in human liver microsomes at 5 uM after 15 mins; type: ADME, Microsome; conditions: read-out: Drug metabolism
Summary of the method: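 Compound at 5 μM incubated 15 min with human liver microsomes; read-out is % of compound metabolized. Values are the mean of at least two experiments.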

SMILES | metabolised at […], 5 µM [%]
N#Cc1c(N2CCC(c3ccccc3)CC2)ccn2c(CN3CCCC3)nnc12 | 38
FC(F)(F)Cc1nnc2c(Cl)c(N3CCC(F)(c4ccccc4)CC3)ccn12 | 39
CCc1nnc2c(C(F)(F)F)c(N3CCC(c4ccccc4)CC3)ccn12 | 29
CCCCc1nnc2c(C(F)(F)F)c(N3CCC(c4ccccc4)CC3)ccn12 | 33
CCc1nnc2c(Cl)c(N3CCC(c4ccccc4)CC3)ccn12 | 57
CCc1nnc2c(C#N)c(N3CCC(c4ccccc4)CC3)ccn12 | 11
N#Cc1c(N2CCC(c3ccccc3)CC2)ccn2c(CC(F)(F)F)nnc12 | 9
Fc1ccc(C2CCN(c3ccn4c(CC5CC5)nnc4c3C(F)(F)F)CC2)c(F)c1 | 2
FC(F)(F)C1(c2ccccc2)CCN(c2ccn3c(CC4CC4)nnc3c2Cl)CC1 | 56
FC(F)(F)Cc1nnc2c(Cl)c(N3CCC(c4ccccc4)CC3)ccn12 | 13
Clc1c(N2CCC(c3ccccc3)CC2)ccn2c(CC3CC3)nnc12 | 56
FC(F)(F)c1c(N2CCC(F)(c3ccccc3)CC2)ccn2c(CC3CC3)nnc12 | 18

molecular target: T1, Metabotropic glutamate receptor 2 (Homo sapiens, UniProt Q14416); assay: Positive allosteric modulator activity at human mGlu2R expressed in CHO cells incubated for 30 mins by [35S]GTPgammaS binding assay relative to control; type: functional, cell-based; conditions: not given
Target sequence in this assay (Q14416 19-872 limits assumed): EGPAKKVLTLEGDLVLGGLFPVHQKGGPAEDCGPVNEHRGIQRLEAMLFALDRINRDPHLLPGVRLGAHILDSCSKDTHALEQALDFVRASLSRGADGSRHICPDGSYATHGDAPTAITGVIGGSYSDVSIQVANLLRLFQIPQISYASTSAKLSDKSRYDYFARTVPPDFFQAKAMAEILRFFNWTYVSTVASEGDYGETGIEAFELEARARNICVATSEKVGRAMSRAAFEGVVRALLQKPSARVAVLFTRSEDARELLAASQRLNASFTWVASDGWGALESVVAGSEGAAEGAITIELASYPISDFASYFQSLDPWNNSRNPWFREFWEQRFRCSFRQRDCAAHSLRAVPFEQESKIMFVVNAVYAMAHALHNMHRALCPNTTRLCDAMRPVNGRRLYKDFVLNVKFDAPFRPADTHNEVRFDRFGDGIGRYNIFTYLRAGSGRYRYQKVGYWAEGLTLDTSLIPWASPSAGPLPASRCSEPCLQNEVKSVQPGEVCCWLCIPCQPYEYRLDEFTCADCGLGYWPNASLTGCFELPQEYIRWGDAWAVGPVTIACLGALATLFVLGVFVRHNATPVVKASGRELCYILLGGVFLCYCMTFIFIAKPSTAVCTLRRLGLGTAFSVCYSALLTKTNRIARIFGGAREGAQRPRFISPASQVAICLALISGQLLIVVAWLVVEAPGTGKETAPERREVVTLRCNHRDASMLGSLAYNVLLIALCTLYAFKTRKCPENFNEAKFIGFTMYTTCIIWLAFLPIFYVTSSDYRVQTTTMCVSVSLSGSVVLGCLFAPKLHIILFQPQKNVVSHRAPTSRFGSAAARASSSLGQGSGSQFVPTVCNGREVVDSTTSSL

SMILES | Emax [%]
N#Cc1c(N2CCC(c3ccccc3)CC2)ccn2c(CN3CCCC3)nnc12 | 240
FC(F)(F)Cc1nnc2c(Cl)c(N3CCC(F)(c4ccccc4)CC3)ccn12 | 310
CCc1nnc2c(C(F)(F)F)c(N3CCC(c4ccccc4)CC3)ccn12 | 334
CCCCc1nnc2c(C(F)(F)F)c(N3CCC(c4ccccc4)CC3)ccn12 | 364
CCc1nnc2c(Cl)c(N3CCC(c4ccccc4)CC3)ccn12 | 262
CCc1nnc2c(C#N)c(N3CCC(c4ccccc4)CC3)ccn12 | 247
N#Cc1c(N2CCC(c3ccccc3)CC2)ccn2c(CC(F)(F)F)nnc12 | 277
Fc1ccc(C2CCN(c3ccn4c(CC5CC5)nnc4c3C(F)(F)F)CC2)c(F)c1 | 306
FC(F)(F)C1(c2ccccc2)CCN(c2ccn3c(CC4CC4)nnc3c2Cl)CC1 | 243
FC(F)(F)Cc1nnc2c(Cl)c(N3CCC(c4ccccc4)CC3)ccn12 | 300
Clc1c(N2CCC(c3ccccc3)CC2)ccn2c(CC3CC3)nnc12 | 343
FC(F)(F)c1c(N2CCC(F)(c3ccccc3)CC2)ccn2c(CC3CC3)nnc12 | 292

molecular target: T1, Metabotropic glutamate receptor 2; assay: Positive allosteric modulator activity at human mGlu2R expressed in CHO cells incubated for 30 mins by [35S]GTPgammaS binding assay; type: functional, cell-based; conditions: not given
Target sequence in this assay (Q14416 whole entry): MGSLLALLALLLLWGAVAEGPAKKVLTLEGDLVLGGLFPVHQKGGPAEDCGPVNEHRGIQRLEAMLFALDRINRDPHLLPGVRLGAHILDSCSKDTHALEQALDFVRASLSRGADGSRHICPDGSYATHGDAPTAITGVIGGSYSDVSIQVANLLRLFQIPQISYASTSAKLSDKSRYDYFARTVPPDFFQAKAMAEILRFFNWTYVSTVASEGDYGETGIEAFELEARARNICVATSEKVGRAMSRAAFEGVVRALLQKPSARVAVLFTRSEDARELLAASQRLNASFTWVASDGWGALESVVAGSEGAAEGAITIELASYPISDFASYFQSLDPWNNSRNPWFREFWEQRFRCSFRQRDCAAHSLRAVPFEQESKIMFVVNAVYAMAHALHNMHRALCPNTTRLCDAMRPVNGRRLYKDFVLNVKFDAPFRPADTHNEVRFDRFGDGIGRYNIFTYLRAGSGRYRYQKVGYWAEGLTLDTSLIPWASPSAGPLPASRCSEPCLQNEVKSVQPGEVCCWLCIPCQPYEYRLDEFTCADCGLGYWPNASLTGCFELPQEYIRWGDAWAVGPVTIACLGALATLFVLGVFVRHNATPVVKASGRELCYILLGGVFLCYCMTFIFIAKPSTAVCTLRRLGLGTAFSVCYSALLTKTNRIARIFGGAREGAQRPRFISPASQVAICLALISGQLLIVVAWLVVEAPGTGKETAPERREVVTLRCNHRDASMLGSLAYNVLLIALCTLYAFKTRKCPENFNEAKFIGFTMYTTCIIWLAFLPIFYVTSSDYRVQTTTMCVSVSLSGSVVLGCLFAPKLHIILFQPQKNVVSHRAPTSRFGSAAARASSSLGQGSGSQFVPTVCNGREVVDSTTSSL

SMILES | EC50 [µM]
N#Cc1c(N2CCC(c3ccccc3)CC2)ccn2c(CN3CCCC3)nnc12 | 1.12
CCc1nnc2c(C(F)(F)F)c(N3CCC(c4ccccc4)CC3)ccn12 | 0.116
CCc1nnc2c(Cl)c(N3CCC(c4ccccc4)CC3)ccn12 | 0.386
Fc1ccc(C2CCN(c3ccn4c(CC5CC5)nnc4c3C(F)(F)F)CC2)c(F)c1 | 0.01
FC(F)(F)Cc1nnc2c(Cl)c(N3CCC(c4ccccc4)CC3)ccn12 | 0.055
